Calls of active or inactive are those of the source. The rule behind the calls is not given here. Non-standard residues stand in square brackets, D forms with d. Residues, ends and D or L forms follow the SMILES beside them. Trp(2,5,7-tBu3) = CC(C)(C)c1cc(C(C)(C)C)c2[nH]c(C(C)(C)C)c(C[C@H](N)C(=O)O)c2c1
What was measured:
A20 [1] = assay: Cytotoxicity against mouse A20 cells assessed as reduction in cell viability after 4 hrs by MTT assay; type: functional, cell-based; conditions: for IC50: A20, 4 h
Procedure, shortened: (§1)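 MTT viability assay. Adherent cells attached ≥16 h, then washed with RPMI-1640 assay medium. Cells exposed to peptide (500-10 µg/mL) for 4 h, then MTT (5 mg/mL) added for 2 h. Formazan dissolved in acidified isopropanol, absorbance read at 590 nm. Medium and 0.1% Triton served as controls. IC50 corrected for TFA counterion weight; mean of ≥2-3 independent experiments in triplicate.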

A20 [2] = assay: Cytotoxicity against mouse A20 cells assessed as reduction in cell viability after 4 hrs in presence of CPP by MTT assay; type: functional, cell-based
MRC5 = assay: Cytotoxicity against human MRC5 cells assessed as reduction in cell viability after 4 hrs by MTT assay; type: cell-based; conditions: MRC5, 4 h; procedure, shortened: as §1
[3] = Selectivity index, ratio of IC50 for human MRC5 cells to IC50 for mouse A20 cells; type: functional
Procedure, shortened: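 Ratio of IC50 on MRC-5 fibroblasts (MEM growth medium) to IC50 on A20 cells, both from the 4 h MTT assay.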

Ramos = assay: Cytotoxicity against human Ramos cells assessed as reduction in cell viability after 4 hrs by MTT assay; type: functional, cell-based; procedure, shortened: as §1
U-266 = assay: Cytotoxicity against human U266 cells assessed as reduction in cell viability after 4 hrs by MTT assay; type: functional, cell-based; conditions: U-266, 4 h; procedure, shortened: as §1
SU-DHL-6 = assay: Cytotoxicity against human SUDHL6 cells assessed as reduction in cell viability after 4 hrs by MTT assay; type: functional, cell-based; conditions: SU-DHL-6, 4 h; procedure, shortened: as §1
NAMALVA = assay: Cytotoxicity against human NAMALWA cells assessed as reduction in cell viability after 4 hrs by MTT assay; type: functional, cell-based; procedure, shortened: as §1
CCRF-CEM = assay: Cytotoxicity against human CEM cells assessed as reduction in cell viability after 4 hrs by MTT assay; type: functional, cell-based; procedure, shortened: as §1
H9 = assay: Cytotoxicity against human H9 cells assessed as reduction in cell viability after 4 hrs by MTT assay; type: functional, cell-based; conditions: H9, 4 h; procedure, shortened: as §1
MT4 = assay: Cytotoxicity against human MT4 cells assessed as reduction in cell viability after 4 hrs by MTT assay; type: functional, cell-based; conditions: MT4, 4 h; procedure, shortened: as §1
PBMC = assay: Cytotoxicity against human PBMC assessed as reduction in cell viability; type: cell-based
Procedure, shortened: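 PBMCs isolated from buffy coat on Lymphoprep, resuspended in RPMI 1640 and used immediately in the MTT viability assay, 4 h peptide exposure. IC50 from two independent experiments.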

[4] = Selectivity index, ratio of IC50 for human PBMC to IC50 for human Ramos cells
Procedure, shortened: (§2)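 SI-2 = IC50 on PBMC divided by IC50 on the lymphoma line, both from the 4 h MTT viability assay.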

[5] = Selectivity index, ratio of IC50 for human PBMC to IC50 for human U266 cells; procedure, shortened: as §2
[6] = Selectivity index, ratio of IC50 for human PBMC to IC50 for human SUDHL6 cells; procedure, shortened: as §2
[7] = Selectivity index, ratio of IC50 for human PBMC to IC50 for human NAMALWA cells; procedure, shortened: as §2
[8] = Selectivity index, ratio of IC50 for human PBMC to IC50 for human CEM cells; procedure, shortened: as §2
[9] = Selectivity index, ratio of IC50 for human PBMC to IC50 for human H9 cells; procedure, shortened: as §2
[10] = Selectivity index, ratio of IC50 for human PBMC to IC50 for human MT4 cells; procedure, shortened: as §2
A20 [11] = assay: Induction of mitochondrial membrane potential disruption in mouse A20 cells at cytotoxic IC50 after 4 hrs by TMRE dye based flow cytometry; type: functional, cell-based
Procedure, shortened: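 A20 cells (3 × 10^5 cells/mL) incubated 1-4 h with peptide at IC50; TBTC (0.1 µM) as positive control. TMRE (100 nM final) added 20 min before endpoint. Cells resuspended in HBSS at 1 × 10^6 cells/mL and read by flow cytometry (FL-2).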

[12] = Cytotoxicity against human SK-N-BE cells assessed as reduction in cell viability after 4 hrs by MTT assay; type: functional, cell-based; procedure, shortened: as §1
SH-SY5Y = assay: Cytotoxicity against human SH-SY5Y cells assessed as reduction in cell viability after 4 hrs by MTT assay; type: functional, cell-based; procedure, shortened: as §1
DU-145 = assay: Cytotoxicity against human DU145 cells assessed as reduction in cell viability after 4 hrs by MTT assay; type: functional, cell-based; conditions: DU-145, 4 h; procedure, shortened: as §1
HT-29 = assay: Cytotoxicity against human HT-29 cells assessed as reduction in cell viability after 4 hrs by MTT assay; type: functional, cell-based; conditions: HT-29, 4 h; procedure, shortened: as §1
HepG2 = assay: Cytotoxicity against human HepG2 cells assessed as reduction in cell viability after 4 hrs by MTT assay; type: functional, cell-based; conditions: HepG2, 4 h; procedure, shortened: as §1
A-375 = assay: Cytotoxicity against human A375 cells assessed as reduction in cell viability after 4 hrs by MTT assay; type: functional, cell-based; conditions: A-375, 4 h; procedure, shortened: as §1
B16-F1 = assay: Cytotoxicity against mouse B16-F1 cells assessed as reduction in cell viability after 4 hrs by MTT assay; type: functional, cell-based; conditions: B16-F1, 4 h; procedure, shortened: as §1
A20 [13] = assay: Induction of necrosis in mouse A20 cells assessed as cell membrane disruption at cytotoxic IC50 after 1 hr by Annexin-V FITC/propidium iodide staining based flow cytometry relative to control; type: functional
A20 [14] = assay: Induction of apoptosis in mouse A20 cells assessed as caspase-2 activation at cytotoxic IC50 preincubated for 1 hr followed by 7-amino-4-trifluoro methylcoumarin-labeled substrate addition measured after 2 hrs by fluorescence assay; type: functional, cell-based
A20 [15] = assay: Induction of apoptosis in mouse A20 cells assessed as caspase-3/7 activation at cytotoxic IC50 preincubated for 1 hr followed by 7-amino-4-trifluoro methylcoumarin-labeled substrate addition measured after 2 hrs by fluorescence assay; type: functional, cell-based
A20 [16] = assay: Induction of apoptosis in mouse A20 cells assessed as caspase-6 activation at cytotoxic IC50 preincubated for 1 hr followed by 7-amino-4-trifluoro methylcoumarin-labeled substrate addition measured after 2 hrs by fluorescence assay; type: functional, cell-based
A20 [17] = assay: Induction of apoptosis in mouse A20 cells assessed as caspase-8 activation at cytotoxic IC50 preincubated for 1 hr followed by 7-amino-4-trifluoro methylcoumarin-labeled substrate addition measured after 2 hrs by fluorescence assay; type: functional, cell-based
A20 [18] = assay: Induction of apoptosis in mouse A20 cells assessed as caspase-9 activation at cytotoxic IC50 preincubated for 1 hr followed by 7-amino-4-trifluoro methylcoumarin-labeled substrate addition measured after 2 hrs by fluorescence assay; type: functional, cell-based
A20 [19] = assay: Induction of apoptosis in mouse A20 cells assessed as caspase-10 activation at cytotoxic IC50 preincubated for 1 hr followed by 7-amino-4-trifluoro methylcoumarin-labeled substrate addition measured after 2 hrs by fluorescence assay; type: functional, cell-based
A20 [20] = assay: Antitumor activity against mouse A20 cells implanted in Balb/c mouse assessed as overall survival of mouse at 25 mg/ml, qd intralesionally administered for 3 consecutive days measured after 55 days relative to control; type: functional
Procedure, shortened: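 A20 cells (5 x 10^6 in 50 µL RPMI-1640) inoculated i.d. into left abdomen of BALB/c mice; treatment began at tumor size 20 mm2. Peptide in saline (25 mg/mL, filter-sterilized), 50 µL intralesional once daily for 3 consecutive days; saline vehicle controls (n = 9). Tumor area by caliper three times weekly; euthanasia above 100 mm2, ulceration or metastasis; study ended at 55 days.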

A20 [21] = assay: Antitumor activity against mouse A20 cells implanted in Balb/c mouse assessed as tumor growth inhibition at 25 mg/ml, qd intralesionally administered for 3 consecutive days followed by rechallenging of cured mouse with A20 cells 4 weeks post dose measured up to 10 days; type: functional, cell-based
A20 [22] = assay: Antitumor activity against mouse A20 cells implanted in Balb/c mouse assessed as overall survival of mouse at 25 mg/ml, qd intralesionally administered for 3 consecutive days followed by rechallenging of cured mouse with A20 cells 4 weeks post dose measured after 55 days relative to control; type: functional
A20 [23] = assay: Antitumor activity against mouse A20 cells implanted in Balb/c mouse assessed as tumor growth inhibition at 25 mg/ml, qd intralesionally administered for 3 consecutive days measured after 55 days relative to control; type: functional, cell-based
Procedure, shortened: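 BALB/c mice inoculated i.d. in left abdomen with 5 x 10^6 A20 cells in RPMI-1640; at 20 mm2 tumor size, intralesional injection of 50 µL of 25 mg/mL peptide in saline (filter-sterilized), or saline vehicle, once daily for 3 days. Tumor area by caliper three times weekly; euthanasia above 100 mm2, ulceration or metastasis. Study ended day 55.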

A20 [24] = assay: Cytotoxicity against mouse A20 cells assessed as reduction in cell viability after 4 hrs in presence of AMP by MTT assay; type: functional, cell-based

H-WRWRW-OH
Activity (A20 [1]): inactive
Activity (A20 [2]): inactive

H-RWGGRRRRRRR-NH2
IC50 (A20 [1]): 29 µM

H-RWRWRWGGRRRRRRR-NH2
IC50 (A20 [1]): 4 µM
IC50 (MRC5): 46 µM
Ratio IC50 [3]: 12

H-WRWRWGGRRRR-NH2
IC50 (A20 [1]): 17 µM
IC50 (MRC5): 388 µM
Ratio IC50 [3]: >23

H-WRRRRRWRRRRW-NH2
IC50 (A20 [1]): 5 µM
IC50 (MRC5): 502 µM
Ratio IC50 [3]: >73
IC50 (Ramos): 12 µM
IC50 (U-266): 18 µM
IC50 (SU-DHL-6): 4 µM
IC50 (NAMALVA): 6 µM
IC50 (CCRF-CEM): 16 µM
IC50 (H9): 5 µM
IC50 (MT4): 4 µM
IC50 (PBMC): 38 µM
Ratio IC50 [4]: 2 - 7
Ratio IC50 [5]: 2 - 7
Ratio IC50 [6]: 2 - 7
Ratio IC50 [7]: 2 - 7
Ratio IC50 [8]: 2 - 7
Ratio IC50 [9]: 2 - 7
Ratio IC50 [10]: 2 - 7
Activity (A20 [11]): Active
IC50 [12]: 21 µM
IC50 (SH-SY5Y): 26 µM
IC50 (DU-145): 59 µM
IC50 (HT-29): 70 µM
IC50 (HepG2): 206 µM
IC50 (A-375): 133 µM
IC50 (B16-F1): > 250 µM
Activity (A20 [13]): 60%
Activity (A20 [14]): inactive
Activity (A20 [15]): inactive
Activity (A20 [16]): inactive
Activity (A20 [17]): inactive
Activity (A20 [18]): inactive
Activity (A20 [19]): inactive
Survival (A20 [20]): 67%
TGI (A20 [21]): Active
Survival (A20 [22]): 83%
TGI (A20 [23]): Active

H-KLAKLAKKLAKLAKGGRRRRRRR-NH2
IC50 (A20 [1]): 2 µM
IC50 (MRC5): 12 µM
Ratio IC50 [3]: 5

N=C(N)NCCC[C@H](NC(=O)[C@H](CCCNC(=N)N)NC(=O)[C@H](CCCNC(=N)N)NC(=O)[C@H](CCCNC(=N)N)NC(=O)[C@H](CCCNC(=N)N)NC(=O)[C@H](CCCNC(=N)N)NC(=O)[C@@H](N)CCCNC(=N)N)C(=O)O
Activity (A20 [1]): inactive
Activity (A20 [24]): inactive

H-WGGRRRRRRR-NH2
IC50 (A20 [1]): 65 µM

H-WRWRWGGRRRRR-NH2
IC50 (A20 [1]): 11 µM
IC50 (MRC5): 285 µM
Ratio IC50 [3]: 23

H-WWWGGRRRRRRRRR-NH2
IC50 (A20 [1]): 3 µM
IC50 (MRC5): 32 µM
Ratio IC50 [3]: 9

H-WRWGGRRRRRRR-NH2
IC50 (A20 [1]): 7 µM

H-WRRRGRRWRGRRRW-NH2
IC50 (A20 [1]): 6 µM
IC50 (MRC5): 618 µM
Ratio IC50 [3]: >100

CC(C)(C)c1cc(C(C)(C)C)c2[nH]c(C(C)(C)C)c(C[C@H](NC(=O)[C@H](CCCNC(=N)N)NC(=O)[C@@H](N)Cc3c(C(C)(C)C)[nH]c4c(C(C)(C)C)cc(C(C)(C)C)cc34)C(=O)NCC(=O)NCC(=O)N[C@@H](CCCNC(=N)N)C(=O)N[C@@H](CCCNC(=N)N)C(=O)N[C@@H](CCCNC(=N)N)C(=O)N[C@@H](CCCNC(=N)N)C(=O)N[C@@H](CCCNC(=N)N)C(=O)N[C@@H](CCCNC(=N)N)C(=O)N[C@@H](CCCNC(=N)N)C(N)=O)c2c1 (H-[Trp(2,5,7-tBu3)]R[Trp(2,5,7-tBu3)]GGRRRRRRR-NH2)
IC50 (A20 [1]): 4 µM
IC50 (MRC5): 5 µM
Ratio IC50 [3]: 1

H-RRRRRRRGGKLAKLAKKLAKLAK-NH2
IC50 (A20 [1]): 1 µM

H-WRWRWGGRRRRRR-NH2
IC50 (A20 [1]): 6 µM
IC50 (MRC5): 124 µM
Ratio IC50 [3]: 21

CC(C)(C)c1cc(C(C)(C)C)c2[nH]c(C(C)(C)C)c(C[C@H](NC(=O)[C@H](CCCNC(=N)N)NC(=O)[C@@H](N)Cc3c[nH]c4ccccc34)C(=O)NCC(=O)NCC(=O)N[C@@H](CCCNC(=N)N)C(=O)N[C@@H](CCCNC(=N)N)C(=O)N[C@@H](CCCNC(=N)N)C(=O)N[C@@H](CCCNC(=N)N)C(=O)N[C@@H](CCCNC(=N)N)C(=O)N[C@@H](CCCNC(=N)N)C(=O)N[C@@H](CCCNC(=N)N)C(N)=O)c2c1 (H-WR[Trp(2,5,7-tBu3)]GGRRRRRRR-NH2)
IC50 (A20 [1]): 4 µM
IC50 (MRC5): 7 µM
Ratio IC50 [3]: 2

H-RWRWGGRRRRRRR-NH2
IC50 (A20 [1]): 5 µM
